22 molecules from ChEMBL document CHEMBL1158566, “The bisnaphthalimides as new active lead compounds against Plasmodium falciparum” (Bioorg Med Chem, 2010) can be followed below.

The nature of assay [1]: Cytotoxicity against mouse J774.1 cells after 48 hrs by alamar blue satining. Type of assay: cell-based. The conditions noted are these: J774.1, 48 h. The method in brief:
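J774.1 macrophages at 1×10^5 cells/mL in phenol-red-free RPMI (10% FCS, 2 mM glutamine, 10 mM Hepes pH 7.2, 50 µM 2-mercaptoethanol, antibiotics) with increasing compound concentrations, 24 h at 37 °C, 5% CO2. AlamarBlue added to 10%, further 24 and 48 h incubation. Absorbance read at 540 nm against 630 nm reference. Final DMSO ≤1%, duplicates.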
For orientation: The colour change of resazurin is a common sign of viable cells or microbes.

The test system of assay [2] is Plasmodium falciparum. Nature of the assay: Antiplasmodial activity against chloroquine-sensitive Plasmodium falciparum 3D7 assessed as parasite-specific LDH release after 72 hrs by Malstat assay. Format: functional, organism-based. The following applies: 3D7, 72 h. The method in brief:
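Synchronized 3D7 ring stages seeded at 1% parasitemia with compound (in H2O or DMSO) across 10 pM–100 µM. DMSO 0.5% served as negative control. Cultured 72 h in triplicate, then viability read as Plasmodium lactate dehydrogenase activity (Malstat). Each compound run two to four times. IC50 and standard deviation calculated.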
A general note: LDH leaks from cells whose membrane has failed.

The subject of assay [3] is Plasmodium falciparum. Nature of the assay: Antiplasmodial activity against chloroquine-resistant Plasmodium falciparum Dd2 assessed as parasite-specific LDH release after 72 hrs by Malstat assay. Format: functional, organism-based. The following applies: Dd2, 72 h. The method in brief: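 P. falciparum asexual blood stages: synchronized ring-stage cultures at 1% parasitemia, exposed to compounds (in water or DMSO) over 10 pM–100 µM for 72 h in triplicate. 0.5% DMSO served as negative control. Viability was read as parasite lactate dehydrogenase activity (Malstat). Each compound was run two to four times, and IC50 with standard deviation was calculated.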

Assay [4] relates to Plasmodium falciparum. As to the kind of experiment: Antiplasmodial activity against blood stage forms of chloroquine-sensitive Plasmodium falciparum 3D7 assessed as dysfunctional intracellular membrane biosynthesis at IC50 after 72 hrs by electron microscopy. Type of assay: functional, organism-based. The method, boiled down:
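Blood-stage P. falciparum cultured in vitro, exposed 72 h to compound or to 0.5 vol % DMSO control. Fixed in 1% glutaraldehyde/4% paraformaldehyde in PBS, post-fixed in 1% OsO4/1.5% K3[Fe(CN)6], uranyl acetate stained, ethanol-dehydrated and Epon-embedded. Ultrathin sections post-stained with 1% uranyl acetate and examined by transmission EM for intracellular membrane whirls.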

The structures appear in SMILES notation. pIC50: −log10 of the molar value. Activity calls are given as the source filed them. No cut-off for these calls is given here. A value given as a limit tells only on which side of the number the result lay.

As a reminder, the pIC50 is the negative decadic logarithm of the IC50, by convention in mol/L. As for `C[N+](C)(CCCCCCCCCC[N+](C)(C)CCCN1C(=O)c2cccc3cccc(c23)C1=O)CCCN1C(=O)c2cccc3cccc(c23)C1=O`, the figures for the pIC50 in assay [1] and in assay [2] were under 4.00 and 6.84, respectively.
Take `CC(C)(CN1C(=O)c2cccc3cccc(c23)C1=O)C[N+](C)(C)CCCCCCBr`: the pIC50 in assay [1] is under 4.00; in assay [3] it was 6.05; in assay [2] it was 6.37.
With `C[N+](C)(C)CCCCCC[N+](C)(C)C` [HEXAMETHONIUM BROMIDE], the pIC50 in assay [1] and in assay [2] was under 4.00 each time.
In the case of `CCC[N+](C)(C)CC(C)(C)CN1C(=O)c2cccc3cccc(c23)C1=O`, the figures for the pIC50 in assay [1], in assay [3] and in assay [2] were under 4.00, 5.09 and 5.01, respectively.
As for `C[N+](C)(CCCCCCCCCCCC[N+](C)(C)CCCN1C(=O)c2cccc3cccc(c23)C1=O)CCCN1C(=O)c2cccc3cccc(c23)C1=O`, the pIC50 in assay [1] is under 4.00; in assay [2], 6.66.
With `CC(C)(CN1C(=O)c2cccc3cc(N)cc(c23)C1=O)C[N+](C)(C)CCCCCC[N+](C)(C)CC(C)(C)CN1C(=O)c2cccc3cc(N)cc(c23)C1=O`, the pIC50 in assay [1] is under 4.00; in assay [2] it was 4.65.
The matching figures for `C[N+](C)(CCCC[N+](C)(C)CCCN1C(=O)c2cccc3cccc(c23)C1=O)CCCN1C(=O)c2cccc3cccc(c23)C1=O`: under 4.00 and under 4.00.
The matching figures for `CC(C)(CN1C(=O)c2cccc3c([N+](=O)[O-])ccc(c23)C1=O)C[N+](C)(C)CCCCCC[N+](C)(C)CC(C)(C)CN1C(=O)c2cccc3c([N+](=O)[O-])ccc(c23)C1=O`: under 4.00 and 5.46.
The matching figures for `C[N+](C)(CCCCCCCCCCC[N+](C)(C)CCCN1C(=O)c2cccc3cccc(c23)C1=O)CCCN1C(=O)c2cccc3cccc(c23)C1=O`: under 4.00 and 6.77.
Consider `CC(C)(CN1C(=O)c2cccc3cccc(c23)C1=O)C[N+](C)(C)CCCCCC[N+](C)(C)CC(C)(C)CN1C(=O)c2cccc3cccc(c23)C1=O`, for which the pIC50 in assay [1] was under 4.00; in assay [2], 6.10.
`CC(C)(CN1C(=O)c2cccc3cc([N+](=O)[O-])cc(c23)C1=O)C[N+](C)(C)CCCCCC[N+](C)(C)CC(C)(C)CN1C(=O)c2cccc3cc([N+](=O)[O-])cc(c23)C1=O`: the result in assay [4] was Active. Moreover, the pIC50 was under 4.00 in assay [1] and 6.18 in assay [2].
Turning to `C[N+](C)(C)CCCCCCCCCCCC[N+](C)(C)C`, the pIC50 is under 4.00 in assay [1] and 6.40 in assay [2].
In the case of `CC(C)(CN1C(=O)c2cccc3c(N)ccc(c23)C1=O)C[N+](C)(C)CCCCCC[N+](C)(C)CC(C)(C)CN1C(=O)c2cccc3c(N)ccc(c23)C1=O`, the pIC50 in assay [1] was under 4.00; in assay [3], 5.13; in assay [2], 5.17.
`C[N+](C)(CCCCCCC[N+](C)(C)CCCN1C(=O)c2cccc3cccc(c23)C1=O)CCCN1C(=O)c2cccc3cccc(c23)C1=O`: the pIC50 was under 4.00 in assay [1] and 6.29 in assay [2].
The matching figures for `C[N+](C)(C)CCCCCCCCCC[N+](C)(C)C` [DECAMETHONIUM BROMIDE]: under 4.00 and 6.04.
The matching figures for `C[N+](C)(CCCCCCCCC[N+](C)(C)CCCN1C(=O)c2cccc3cccc(c23)C1=O)CCCN1C(=O)c2cccc3cccc(c23)C1=O`: under 4.00 and 7.22.
The matching figures for `C[N+](C)(CCCCC[N+](C)(C)CCCN1C(=O)c2cccc3cccc(c23)C1=O)CCCN1C(=O)c2cccc3cccc(c23)C1=O`: under 4.00 and under 4.00.
`CC(C)(CN1C(=O)c2cccc3cccc(c23)C1=O)C[N+](C)(C)CCCCCC[N+](C)(C)CCCN1C(=O)c2cccc3cccc(c23)C1=O`: the outcome in assay [4] was Active. For the same molecule, the pIC50 was under 4.00 in assay [1] and 6.40 in assay [2].
On to `C[N+](C)(CCCN1C(=O)c2cccc3cccc(c23)C1=O)CCC[N+](C)(C)CCCN1C(=O)c2cccc3cccc(c23)C1=O`, for which the pIC50 in assay [1] and in assay [2] was under 4.00 each time.
Take `C[N+](C)(CCCCCCCC[N+](C)(C)CCCN1C(=O)c2cccc3cccc(c23)C1=O)CCCN1C(=O)c2cccc3cccc(c23)C1=O`: the pIC50 in assay [1] was under 4.00; in assay [2] it was 7.19.
`CN(C)CCCN1C(=O)c2cccc3cccc(c23)C1=O`: the pIC50 in assay [1] and in assay [2] was under 4.00 each time.
As for `C[N+](C)(CCCCCC[N+](C)(C)CCCN1C(=O)c2cccc3cccc(c23)C1=O)CCCN1C(=O)c2cccc3cccc(c23)C1=O`, the pIC50 in assay [1] was under 4.00; in assay [2], 5.10.
